Laboratory results reported in ChEMBL document CHEMBL3603777, “Carbon nanotubes supported tyrosinase in the synthesis of lipophilic hydroxytyrosol and dihydrocaffeoyl catechols with antiviral activity against DNA and RNA viruses” (Bioorg Med Chem, 2015).
In brackets after ≈: the same amount, converted by molar mass. Activity calls are given as the source filed them. No cut-off for these calls is given here.

Columns and labels:
[1] = test system: Human poliovirus 1 strain Sabin; experiment: Antiviral activity against Poliovirus type 1 Sabin VR-1562 infected in African green monkey Vero cells assessed as inhibition of virus-induced plaque formation/cytopathogenicity; format: functional; conditions: Enterovirus C, VR-1562, Vero; read-out: ID50 (the source's name)
How it was run: (§1)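 Cell monolayers infected at MOI 0.1 and treated with compound at 25 to 200 μg/mL. Compounds dissolved in DMSO, diluted in maintenance medium (DMEM, 2% heat-inactivated FCS), final DMSO at most 0.01%. Acyclovir is the reference. ID50 is the concentration giving 50% reduction of plaque formation or virus-induced cytopathogenicity, from dose–response curves by linear regression. Values are the mean of three separate assays.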

[2] = test system: Coxsackievirus B3; experiment: Antiviral activity against Coxsackie type B3 virus VR-1034 infected in African green monkey Vero cells assessed as inhibition of virus-induced plaque formation/cytopathogenicity; format: functional; conditions: Enterovirus B, VR-1034, Vero; read-out: ID50 (the source's name); how it was run: as §1
[3] = test system: Echovirus E9; experiment: Antiviral activity against Human echovirus type 9 VR-1050 infected in African green monkey Vero cells assessed as inhibition of virus-induced plaque formation/cytopathogenicity; format: functional; conditions: Enterovirus B, VR-1050, Vero; read-out: ID50 (the source's name); how it was run: as §1
[4] = test system: Human alphaherpesvirus 1; experiment: Antiviral activity against Herpes simplex type 1 VR-260 infected in African green monkey Vero cells assessed as inhibition of virus-induced plaque formation/cytopathogenicity; format: functional; conditions: Human alphaherpesvirus 1, VR-260, Vero; read-out: ID50 (the source's name); how it was run: as §1
[5] = test system: Human adenovirus 2; experiment: Antiviral activity against Adenovirus type 2 VR-1080 infected in human Hep2 cells assessed as inhibition of virus-induced plaque formation/cytopathogenicity; format: functional; conditions: Human mastadenovirus C, VR-1080, HEp-2; read-out: ID50 (the source's name); how it was run: as §1
[6] = test system: Human adenovirus 5; experiment: Antiviral activity against Adenovirus type 5 VR-1523 infected in human Hep2 cells assessed as inhibition of virus-induced plaque formation/cytopathogenicity; format: functional; conditions: Human mastadenovirus C, VR-1523, HEp-2; read-out: ID50 (the source's name); how it was run: as §1
[7] = test system: Cytomegalovirus; experiment: Antiviral activity against Cytomegalovirus VR-538 infected in human HFF1 cells assessed as inhibition of virus-induced plaque formation/cytopathogenicity; format: functional; conditions: Human betaherpesvirus 5, VR-538, HFF-1; read-out: ID50 (the source's name); how it was run: as §1
[8] = Cytotoxicity against African green monkey Vero cells after 24 hrs by MTT assay; format: cell-based; conditions: chlorocebus sabaeus
[9] = Cytotoxicity against human Hep2 cells after 24 hrs by MTT assay; format: cell-based, HEp-2
[10] = Cytotoxicity against human HFF1 cells after 24 hrs by MTT assay; format: cell-based, HFF-1
[11] = test system: Human alphaherpesvirus 2; experiment: Antiviral activity against Herpes simplex type 2 VR-734 infected in African green monkey Vero cells assessed as inhibition of virus-induced plaque formation/cytopathogenicity; format: functional; conditions: Human alphaherpesvirus 2, VR-734, Vero; read-out: ID50 (the source's name); how it was run: as §1
[12] = test system: Human alphaherpesvirus 1; experiment: Antiviral activity against Herpes simplex type 1 VR-260 infected in African green monkey Vero cells assessed as inhibition of virus replication at 5 times ID50 treated 1 hr after virus adsorption period measured after 12 hrs by plaque assay; format: functional, organism-based
How it was run: (§2)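 Confluent Vero monolayers infected with HSV-1 at MOI 0.1, 2 h adsorption at 4 °C for synchronous replication. Inoculum then removed and fresh medium with or without compound added at various times after adsorption. Incubation at 37 °C for 12 h, cultures frozen, virus yield titrated by plaque assay. Mean ± SEM of three separate assays.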

[13] = test system: Human alphaherpesvirus 1; experiment: Antiviral activity against Herpes simplex type 1 VR-260 infected in African green monkey Vero cells assessed as inhibition of virus replication at 5 times ID50 treated 2 hrs after virus adsorption period measured after 12 hrs by plaque assay; format: functional, organism-based; how it was run: as §2
[14] = test system: Human alphaherpesvirus 1; experiment: Antiviral activity against Herpes simplex type 1 VR-260 infected in African green monkey Vero cells assessed as reduction of virus yield at 5 times ID50 treated 2 hrs after virus adsorption period measured after 12 hrs by plaque assay; format: functional, organism-based; how it was run: as §2
[15] = test system: Human alphaherpesvirus 1; experiment: Inhibition of Herpes simplex type 1 VR-260 adsorption in African green monkey Vero cells assessed as cell-associated viral activity at 5 times ID50 after 120 mins by plaque assay; format: functional, organism-based
How it was run: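 Infective center assay. HSV-1 (10⁶ PFU/mL) preincubated 60 min at 37 °C with compound, chilled to 4 °C, then added to a Vero suspension (10⁶ cells/mL) precooled ≥1 h at 4 °C. Adsorption for 120 min at 4 °C. Cells washed three times with cold DMEM, serially diluted and plaque assayed for cell-associated virus.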

[16] = test system: Human alphaherpesvirus 1; experiment: Antiviral activity against Herpes simplex type 1 VR-260 infected in African green monkey Vero cells assessed as virucidal activity at 5 times ID50 after 1 hr by plaque assay; format: functional, organism-based
How it was run: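 HSV-1 suspension (10⁶ PFU/mL) mixed 1:1 by volume with DMEM containing compound at 5× ID50, held 1 h at 37 °C. Residual infectivity measured by plaque assay on Vero cells after diluting below the inhibitory concentration.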

[17] = test system: Human alphaherpesvirus 1; experiment: Antiviral activity against Herpes simplex type 1 VR-260 infected in African green monkey Vero cells assessed as protection of host cells from viral infection […] by plaque assay; format: functional, organism-based

SMILES	IC50 [1]	IC50 [2]	IC50 [3]	IC50 [4]	IC50 [5]	IC50 [6]	IC50 [7]	CC50 at 24 h [8]	CC50 at 24 h [9]	CC50 at 24 h [10]	IC50 [11]	Activity [12]	Activity [13]	Activity [14]	inhibition [15]	Activity [16]	Activity [17]
CCCCC(=O)OCCc1ccc(O)c(O)c1	> 25 µg/mL	> 25 µg/mL	> 25 µg/mL	25 µg/mL (≈ 105 µM)	> 25 µg/mL	> 25 µg/mL	> 25 µg/mL	25 µg/mL (≈ 105 µM)	25 µg/mL (≈ 105 µM)	25 µg/mL (≈ 105 µM)	–	–	–	–	–	–	–
COC(=O)CCc1ccc(O)c(O)c1	> 100 µg/mL	> 100 µg/mL	> 100 µg/mL	> 100 µg/mL	> 100 µg/mL	> 100 µg/mL	100 µg/mL (≈ 510 µM)	100 µg/mL (≈ 510 µM)	100 µg/mL (≈ 510 µM)	100 µg/mL (≈ 510 µM)	> 100 µg/mL	–	–	–	–	–	–
CCOC(=O)CCc1ccc(O)c(O)c1	> 75 µg/mL	20 µg/mL (≈ 95.1 µM)	> 75 µg/mL	15 µg/mL (≈ 71.4 µM)	> 40 µg/mL	> 40 µg/mL	40 µg/mL (≈ 190 µM)	75 µg/mL (≈ 357 µM)	40 µg/mL (≈ 190 µM)	40 µg/mL (≈ 190 µM)	60 µg/mL (≈ 285 µM)	Active	inactive	Active	inactive	inactive	inactive
CCCCOC(=O)CCc1ccc(O)c(O)c1	> 200 µg/mL	100 µg/mL (≈ 420 µM)	> 200 µg/mL	> 200 µg/mL	> 200 µg/mL	> 200 µg/mL	25 µg/mL (≈ 105 µM)	200 µg/mL (≈ 839 µM)	200 µg/mL (≈ 839 µM)	100 µg/mL (≈ 420 µM)	> 200 µg/mL	–	–	–	–	–	–
CCCOC(=O)CCc1ccc(O)c(O)c1	> 200 µg/mL	> 200 µg/mL	> 200 µg/mL	> 200 µg/mL	> 200 µg/mL	> 200 µg/mL	–	> 200 µg/mL	> 200 µg/mL	–	–	–	–	–	–	–	–
O=C(O)CCc1ccc(O)c(O)c1 [DIHYDROCAFFEIC ACID]	> 200 µg/mL	> 200 µg/mL	> 200 µg/mL	> 200 µg/mL	> 200 µg/mL	> 200 µg/mL	> 200 µg/mL	> 200 µg/mL	> 200 µg/mL	> 200 µg/mL	–	–	–	–	–	–	–
CCCC(=O)OCCc1ccc(O)c(O)c1 [HYDROXYTYROSOL BUTANOATE]	> 100 µg/mL	> 100 µg/mL	> 100 µg/mL	> 100 µg/mL	> 100 µg/mL	> 100 µg/mL	> 100 µg/mL	100 µg/mL (≈ 446 µM)	100 µg/mL (≈ 446 µM)	100 µg/mL (≈ 446 µM)	100 µg/mL (≈ 446 µM)	–	–	–	–	–	–
CCC(=O)OCCc1ccc(O)c(O)c1	> 40 µg/mL	> 40 µg/mL	> 40 µg/mL	20 µg/mL (≈ 95.1 µM)	> 40 µg/mL	> 40 µg/mL	> 40 µg/mL	40 µg/mL (≈ 190 µM)	40 µg/mL (≈ 190 µM)	40 µg/mL (≈ 190 µM)	40 µg/mL (≈ 190 µM)	–	–	–	–	–	–
CC(=O)OCCc1ccc(O)c(O)c1	> 100 µg/mL	50 µg/mL (≈ 255 µM)	> 100 µg/mL	20 µg/mL (≈ 102 µM)	> 50 µg/mL	> 50 µg/mL	> 50 µg/mL	100 µg/mL (≈ 510 µM)	50 µg/mL (≈ 255 µM)	50 µg/mL (≈ 255 µM)	40 µg/mL (≈ 204 µM)	–	–	–	–	–	–
